AF4-AF9 inh: MLL-AF4/AF9 protein interaction inhibition; AlphaScreen, biotin-AF4 peptide binding to FLAG-AF9; inhibition, % at 10 µM; 350,000 tested, 0.47% active;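 active means every replicate reaching a set inhibition limit, whatever the replicate mean, cut at about 25% in these data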;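 further: 0% = plate neutral control median and 100% = total signal loss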
Target sequence (P42568 whole entry, looked up): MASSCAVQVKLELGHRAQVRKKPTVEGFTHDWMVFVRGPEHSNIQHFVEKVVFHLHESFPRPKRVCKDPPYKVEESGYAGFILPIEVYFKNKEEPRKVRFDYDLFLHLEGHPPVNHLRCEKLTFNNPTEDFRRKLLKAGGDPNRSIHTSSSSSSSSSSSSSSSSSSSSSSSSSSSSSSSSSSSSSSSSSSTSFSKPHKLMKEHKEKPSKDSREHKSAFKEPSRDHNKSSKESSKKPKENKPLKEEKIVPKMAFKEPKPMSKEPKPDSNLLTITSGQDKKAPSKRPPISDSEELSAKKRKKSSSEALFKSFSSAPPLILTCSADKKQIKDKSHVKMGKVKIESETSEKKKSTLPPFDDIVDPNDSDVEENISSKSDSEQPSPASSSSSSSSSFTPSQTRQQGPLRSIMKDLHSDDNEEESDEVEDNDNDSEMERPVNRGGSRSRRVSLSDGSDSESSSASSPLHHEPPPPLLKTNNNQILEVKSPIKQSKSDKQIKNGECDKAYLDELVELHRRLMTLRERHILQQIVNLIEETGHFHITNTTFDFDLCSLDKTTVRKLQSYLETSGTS
XiGFP reactiv: activators of X-chromosome reactivation in mouse fibroblasts. activation, % at 7.58 µM. XiGFP mouse fibroblasts, % GFP-positive cells imaging, 3 d; cells co-treated with 5-aza-dC sensitizer; scaled so ellipticine positive control = 100%. AID 743238. 360,000 tested, 0.055% active;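 active means mean normalized replicate activation at least 10% and every replicate at or above 10%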;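 further: 0% = median of on-plate neutral control wells and 100% = ellipticine 6 µM median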
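Assay system – SV40-immortalized XiGFP fibroblast cells, line 68-5-11 · Buffer or medium – DMEM supplemented with 5-aza-dC as sensitizing agent · Dosing – one concentration, pinned · Benchmarks – positive control ellipticine, 6 µM final · Times – 3 days compound exposure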
PAX8 reporter: PAX8 transcriptional activity inhibition. AID 652154. 360,000 tested, 1.2% active. RMG-I TPO-luciferase reporter, SteadyGlo, 24 h. inhibition, % at 12.6 µM;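 active means mean replicate inhibition at least 60% with every replicate also reaching 60%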;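 further: luciferase light reporting Pax8 driven TPO promoter activity; plate controls were median of neutral control wells for no effect and mitoxantrone controls for full effect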
GSIS activator: GLuc luminescence reporter in INS-1E cells, primary screen for activators of glucose-dependent secretion of insulin | 370,000 tested, 0.61% active | activation, % at 16.6 µM | INS-1E GLuc reporter insulin secretion, 2-3 h;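 active means lowest replicate activation of at least 40%, so every replicate reaches that level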;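 further: 0% = median of neutral control wells and 100% = median of IBMX positive control wells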
PGC1a acetyl inh: modulators of PGC1a acetylation. inhibition, % at 15.6 µM. U2OS PGC1a acetylation, AlphaScreen anti-acetyl-lysine; with virally co-expressed GCN5 acetyltransferase. 350,000 tested, 0.17% active;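 active means every replicate shows inhibition of at least 40%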;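 further: 0% = neutral control wells and 100% = positive control wells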
EWS-Fli block: inhibitors of EWS/Fli oncoprotein transcriptional activity; A673 NR0B1-luciferase reporter, viability-normalised; 350,000 tested, 0.67% active; inhibition, % at 12.6 µM; AID 651661;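 active means mean inhibition of at least 50% after viability correction, with every replicate also passing that limit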;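 further: firefly luciferase signal divided by Alamar Blue viability fluorescence both relative to DMSO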
* hit, by the source's call; ? = inconclusive; · = no result shown. In the library only some 2.1% were active in any assay of this set; here they are far more common.

SMILES	AF4-AF9 inh	XiGFP reactiv	PAX8 reporter	GSIS activator	PGC1a acetyl inh	EWS-Fli block
COc1cc2c(cc1NC(=O)C(Cl)Cl)-c1ccc(NC(=O)C(Cl)Cl)cc1C2	-27	0	79*	-4	·	23
COc1ccc(/C=N/NC(=O)c2cccc(NC(C)=O)c2)c(OC)c1	1	0	17	-6	11	4
COc1cccc(Nc2c(Nc3cccc(OC)c3)c(=O)c2=O)c1	-26	0	3	-4	8	2
COc1ccc(NC(=O)/C(Cl)=C(/Cl)S(=O)Cc2ccccc2)cn1 (centres undefined)	·	·	·	·	71*	·
CC(C)C[C@@H](CN1CCC[C@H]1CN1C(=O)C(=O)NC[C@@H]1Cc1ccccc1)N1C[C@H](Cc2ccc(O)cc2)N(CC2CCCCCC2)C(=O)C1=O	1	0	68*	5	·	8
CC(=O)Nc1ccc(NC(=O)c2cc(C)nn2-c2ccccc2)cc1	·	·	·	·	-8	·
O=C(CN1C(=O)c2ccccc2S1(=O)=O)c1ccc(Cl)cc1Cl	-2	0	112*	7	·	·
COc1ccc2c3c(n(C)c2c1)[C@@H](CO)N(C(C)=O)CC31CCN(S(=O)(=O)c2ccccc2)CC1	2	0	·	-5	1	-3
CCC/C(=C1/c2ccccc2C(=O)N1c1ccccc1)c1ccc(O[C@@H]2CCCCO2)cc1	9	0	19	-1	-17	3
O=C(NCC(c1cccs1)N1CCOCC1)c1cc(F)cc(F)c1 (centres undefined)	-1	0	13	·	·	53*
C[C@@H]1CN([C@H](C)CO)C(=O)c2cc(C#CC(C)(C)O)cnc2O[C@H]1CN(C)C(=O)CN(C)C	1	0	·	10	3	-1
Cn1cc(/C=N/n2cnc3scc(-c4ccc(Cl)cc4)c3c2=O)c2ccccc21	·	·	65*	·	19	·
CNC[C@@H]1Oc2cc(-c3cccc(C(=O)N(C)C)c3)ccc2S(=O)(=O)N([C@H](C)CO)C[C@H]1C	1	-1	-3	-5	18	-6
COc1ccc(CN(C)C[C@H]2OCCCC[C@H](C)Oc3ccc(NS(=O)(=O)c4ccc(OC)cc4)cc3C(=O)N([C@H](C)CO)C[C@@H]2C)cc1	·	0	-4	3	9	78*
CC(C)c1ccc(-c2nc3c([nH]2)c(=O)n(C)c(=O)n3C)cc1	·	·	·	4	-1	·
CCCCCn1c(SCC(=O)OC)nc2c1c(=O)[nH]c(=O)n2C	-13	0	10	68*	·	0
COc1cc(/C=C/c2ccc3c(Br)cc(Br)c(O)c3n2)ccc1O	0	0	73*	9	3	32
C=CCn1c(SCC(=O)c2[nH]c(C)c(C(=O)OC)c2C)nc2scc(-c3ccc(OC)c(OC)c3)c2c1=O	-2	1	7	·	·	60*
CO[C@@H]1CN(C)C(=O)c2ccc(NC(C)=O)cc2OC[C@@H](C)N(CC2CCCCC2)C[C@H]1C	·	0	·	-8	·	·
Cn1c(N)c(C(=O)Nc2ccc3ccccc3c2)sc1=S	·	·	·	86*	-2	·
C[C@@H]1CN([C@H](C)CO)C(=O)c2cc(NC(=O)Nc3ccc(C(F)(F)F)cc3)ccc2O[C@@H](C)CCCCO[C@H]1CN(C)Cc1ccccc1	-1	0	113*	-20	-27	77*
Fc1ccc(-c2nc(-c3cccs3)no2)cc1	6	0	-86	28	3	-75
CN1C(=O)c2cc(NC(=O)c3cccs3)ccc2OC[C@H]2O[C@@H](CC(=O)Nc3ccc4c(c3)COC4)CC[C@@H]21	-2	0	·	9	0	1
O=C(NCCOc1ccccc1)c1cc([N+](=O)[O-])ccc1N1CCOCC1	4	?	18	3	8	58*
CCCN(C)C[C@H]1Oc2cc(C#Cc3cccc(OC)c3)ccc2S(=O)(=O)N([C@H](C)CO)C[C@H]1C	·	-1	-15	-1	-30	5
SMILES	AF4-AF9 inh	XiGFP reactiv	PAX8 reporter	GSIS activator	PGC1a acetyl inh	EWS-Fli block
O=C(Nc1ccc2c(c1)OCO2)N1C[C@@H]2N[C@H](C1)C2c1ccc(-c2ccccc2)cc1 (some centres undefined)	31*	0	11	0	11	-7
COc1ccc(C(=O)Cc2ccccc2)cc1OC	·	·	·	29	2	·
COc1ccc(C(=O)N/N=C/c2ccc(OC)c(COc3ccccc3)c2)cc1	-1	0	-14	-2	·	·
C[C@H](NC(=O)[C@H]1N[C@H]2c3ccc(C4=CCCC4)c(=O)n3C[C@H]2[C@@H]1CO)c1ccccc1	0	0	7	-5	·	-4
O=[N+]([O-])c1ccc(/C=N/n2c(-c3cccnc3)n[nH]c2=S)cc1	·	0	-35	1	6	·
O=C(O)c1cc([N+](=O)[O-])ccc1Nc1ccccc1	28*	0	25	-17	-4	-5
CCOc1ccc(C2=Nn3c(nnc3-c3ccccc3OC)SC2)cc1	·	·	95*	·	-22	·
C[C@@H]1CN([C@@H](C)CO)C(=O)c2cc(NC(=O)Nc3ccc(F)cc3)ccc2O[C@@H](C)CCCCO[C@@H]1CN(C)S(=O)(=O)c1ccccc1	0	0	-13	7	-2	4
O=C(C[C@@H]1C=C[C@H](NC(=O)Cc2cccnc2)[C@@H](CO)O1)Nc1ccc(-c2ccccc2)cc1	-1	0	-15	-11	-3	-16
COc1ccc(N2CCN(C(=O)Cn3cncn3)CC2)cc1	6	0	21	-1	8	5
C[C@H]1CN([C@@H](C)CO)C(=O)c2cccc(NC(=O)CCCCCC(=O)Nc3ccccc3N)c2O[C@@H]1CN(C)Cc1ccc(Cl)c(Cl)c1	-1	0	65*	-6	-39	·
COc1ccc(O)c(C(c2c(C)[nH][nH]c2=O)c2c(C)[nH][nH]c2=O)c1	-1	0	97*	-8	13	10
C[C@@H]1CN([C@H](C)CO)C(=O)c2cc(NC(=O)Nc3ccc(C(F)(F)F)cc3)ccc2O[C@@H](C)CCCCO[C@@H]1CN(C)Cc1ccccc1	0	0	109*	41	-17	25
